In ChEMBL document CHEMBL4334479, “Trichocadinins B-G: Antimicrobial Cadinane Sesquiterpenes from Trichoderma virens QA-8, an Endophytic Fungus Obtained from the Medicinal Plant Artemisia argyi” (2019) one finds MIC data, which are given here for eight compounds.

Values after ≈ are worked out from the molar mass of the structure shown. Active and inactive are the calls of the source. The rule behind the calls is not given here.

Common to all, as to format: functional
In assay [1] the test system is Escherichia coli. In words: Antibacterial activity against Escherichia coli EMBLC 1 by microplate XTT assay. The method in brief: (§1)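 Bacterial strains tested in a microplate assay with chloramphenicol as the positive control. Activity is reported as MIC in μg/mL.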
(In general: Formazan colour is commonly taken as a measure of viable cells.)

For assay [2], the system named is Aeromonas hydrophila. In words: Antibacterial activity against Aeromonas hydrophila QDIO 1 by microplate XTT assay. The method in brief:
as §1

For assay [3], the system named is Edwardsiella tarda. In words: Antibacterial activity against Edwardsiella tarda QDIO 2 by microplate XTT assay. The method in brief: as §1
In assay [4] the test system is Bipolaris sorokiniana. In words: Antifungal activity against Bipolaris sorokiniana QDAU 7 by microplate XTT assay. Put shortly:
(§2)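 Plant-pathogenic fungi, provided by Qingdao Agricultural University, were tested in a microplate assay with amphotericin B as the positive control.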

For assay [5], the system named is Micrococcus luteus. In words: Antibacterial activity against Micrococcus luteus QDIO 3 by microplate XTT assay. Put shortly: as §1
The test system of assay [6] is Pseudomonas aeruginosa. As to the kind of experiment: Antibacterial activity against Pseudomonas aeruginosa QDIO 4 by microplate XTT assay. The method in brief: as §1
The subject of assay [7] is Alternaria solani. As to the kind of experiment: Antifungal activity against Alternaria solani QDAU 14 by microplate XTT assay. The method in brief: as §2
Assay [8] relates to Vibrio anguillarum. In words: Antibacterial activity against Vibrio anguillarum QDIO 6 by microplate XTT assay. The method in brief: as §1
Assay [9] concerns Vibrio harveyi. In words: Antibacterial activity against Vibrio harveyi QDIO 7 by microplate XTT assay. Put shortly: as §1
Assay [10] relates to Vibrio parahaemolyticus. As to the kind of experiment: Antibacterial activity against Vibrio parahaemolyticus QDIO 8 by microplate XTT assay. Put shortly:
as §1

In assay [11] the test system is Vibrio vulnificus. As to the kind of experiment: Antibacterial activity against Vibrio vulnificus QDIO 9 by microplate XTT assay. The method in brief: as §1
Assay [12] deals with Ceratobasidium cornigerum. In words: Antifungal activity against Ceratobasidium cornigerum QDAU 8 by microplate XTT assay. Put shortly:
as §2

The test system of assay [13] is Colletotrichum gloeosporioides. In words: Antifungal activity against Colletotrichum gloeosporioides Penz-QDAU 9 by microplate XTT assay. Put shortly: as §2
For assay [14], the system named is Fusarium graminearum. As to the kind of experiment: Antifungal activity against Fusarium graminearum QDAU 10 by microplate XTT assay. The method in brief:
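Plant-pathogenic fungal strain supplied by Qingdao Agricultural University; MIC determined by microplate assay with amphotericin B as positive control.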

Assay [15] has as its system Fusarium oxysporum f. sp. cucumerinum. As to the kind of experiment: Antifungal activity against Fusarium oxysporum f.sp.cucumerinum QDAU 16 by microplate XTT assay. Put shortly: as §2
For assay [16], the system named is Fusarium oxysporum f. sp. momordicae. In words: (§3) Antifungal activity against Fusarium oxysporum f.sp.momordicae QDAU 17 by microplate XTT assay. The method in brief: as §2
Assay [17] in a line: (§4) Antifungal activity against Fusarium oxysporum f.sp. radicis-lycopersici QDAU 5 by microplate XTT assay. Put shortly:
as §2

Assay [18] relates to Fusarium solani. In words: Antifungal activity against Fusarium solani QDAU 15 by microplate XTT assay. The method in brief: as §2
The test system of assay [19] is Colletotrichum gloeosporioides. In words: Antifungal activity against Glomerella cingulata QDAU 2 by microplate XTT assay. Put shortly: as §2
Assay [20] relates to Bipolaris maydis. As to the kind of experiment: Antifungal activity against Helminthosporium maydis QDAU 18 by microplate XTT assay. Put shortly: as §2
In assay [21] the test system is Penicillium digitatum. In words: Antifungal activity against Penicillium digitatum QDAU 11 by microplate XTT assay. The method in brief:
as §2

In assay [22] the test system is Botryosphaeria berengeriana. As to the kind of experiment: Antifungal activity against Physalospora pyricola Nose QDAU 12 by microplate XTT assay. The method in brief: as §2
In assay [23] the test system is Cytospora mali. As to the kind of experiment: Antifungal activity against Valsa mali QDAU 13 by microplate XTT assay. The method in brief: as §2
The subject of assay [24] is Fusarium oxysporum f. sp. radicis-lycopersici. The assay is described as §4. Put shortly:
as §2

Assay [25] is described as follows: as §3. Put shortly: as §2

The MIC is the least concentration at which growth counts as inhibited. For `C=C1CC[C@H](C(C)C)[C@H]2C=C(C(=O)O)C[C@@H](O)[C@H]12`, the MIC result in [1], in [2], in [3], in assay [4], in assay [5] and in assay [6] was “inactive” each time. In addition, the MIC result in assay [7], in [8], in assay [9], in [10], in [11] and in assay [12] was “inactive” each time. Moreover, the MIC entry in assay [13], in assay [14], in assay [16], in assay [18], in [19] and in assay [20] was “inactive” each time. In addition, the MIC entry in assay [23] was “inactive”. The MIC was 32 µg/mL (≈ 128 µM) in assay [15], 64 µg/mL (≈ 256 µM) in [17], 16 µg/mL (≈ 63.9 µM) in [21] and 1 µg/mL (≈ 3.99 µM) in assay [22].
On to `CC(C)[C@H]1CCC(=O)c2cc(O)c(C(=O)O)cc21`, for which the MIC entry in assay [1], in assay [2], in assay [4], in assay [5], in [6] and in assay [7] was “inactive” in each case. The MIC result in assay [9], in assay [10], in assay [11], in assay [12], in assay [13] and in assay [14] was “inactive” each time. Also, the MIC result in [16], in assay [24], in assay [18], in assay [19], in assay [20] and in assay [21] was “inactive” throughout. The MIC entry in assay [23] is “inactive”. Further, the minimum inhibitory concentration (MIC) in assay [3] turned out to be 1 µg/mL (≈ 4.03 µM); in [8], 2 µg/mL (≈ 8.06 µM); in [15] it was 64 µg/mL (≈ 258 µM); in [22], 4 µg/mL (≈ 16.1 µM).
On to `O=C(N[C@H](CO)[C@H](O)c1ccc([N+](=O)[O-])cc1)C(Cl)Cl` [CHLORAMPHENICOL], for which the MIC in [1] was found to be 2 µg/mL (≈ 6.19 µM); in assay [2], 4 µg/mL (≈ 12.4 µM); in assay [3] it was 0.5 µg/mL (≈ 1.55 µM); in assay [5] it was 4 µg/mL (≈ 12.4 µM); in assay [6], 2 µg/mL (≈ 6.19 µM); in assay [8] it was 1 µg/mL (≈ 3.09 µM). Also, the MIC came out at 1 µg/mL (≈ 3.09 µM) in [9], 4 µg/mL (≈ 12.4 µM) in [10] and 1 µg/mL (≈ 3.09 µM) in assay [11].
As for `CC(C)[C@H]1CC[C@@H](C)[C@]2(O)CCC(C(=O)O)=C[C@H]12`, the MIC result in assay [1], in [2], in [3], in [4], in assay [5] and in [6] was “inactive” each time. Also, the MIC result in [7], in [8], in [9], in assay [10], in assay [11] and in assay [12] was “inactive” in each case. Also, the MIC result in [13], in assay [14], in assay [16], in assay [24], in assay [18] and in [19] was “inactive” throughout. Further, the MIC result in assay [21], in assay [22] and in assay [23] was “inactive” in each case. For the same compound, the MIC in assay [15] turned out to be 32 µg/mL (≈ 127 µM); in assay [20], 16 µg/mL (≈ 63.4 µM).
As to `C=C1CC[C@H](C(C)C)[C@@H]2C=C(C(=O)O)CC[C@H]12`, the minimal inhibitory concentration (MIC) stood at 8 µg/mL (≈ 34.1 µM) in [1]; 8 µg/mL (≈ 34.1 µM) in [2]; 32 µg/mL (≈ 137 µM) in assay [5]; 4 µg/mL (≈ 17.1 µM) in assay [6]; 2 µg/mL (≈ 8.53 µM) in assay [9]; 8 µg/mL (≈ 34.1 µM) in assay [10]. The MIC in assay [11] came to 64 µg/mL (≈ 273 µM); in [15], 16 µg/mL (≈ 68.3 µM); in assay [17] it was 64 µg/mL (≈ 273 µM); in [19] it was 1 µg/mL (≈ 4.27 µM); in assay [22] it was 8 µg/mL (≈ 34.1 µM); in assay [23], 32 µg/mL (≈ 137 µM). Further, the MIC result in assay [3], in [4], in assay [7], in assay [8], in [12] and in assay [13] was “inactive” throughout. Moreover, the MIC result in assay [14], in assay [16], in assay [18], in assay [20] and in [21] was “inactive” in each case.
With `CC(C)[C@H]1CCc2coc3cc(C(=O)O)cc1c23`, the MIC in assay [1] was 8 µg/mL (≈ 32.7 µM); in assay [2], 8 µg/mL (≈ 32.7 µM); in [4], 1 µg/mL (≈ 4.09 µM); in [5], 32 µg/mL (≈ 131 µM); in assay [6], 8 µg/mL (≈ 32.7 µM); in [7], 4 µg/mL (≈ 16.4 µM). Moreover, the MIC turned out to be 8 µg/mL (≈ 32.7 µM) in [9]; 4 µg/mL (≈ 16.4 µM) in assay [10]; 64 µg/mL (≈ 262 µM) in assay [11]; 16 µg/mL (≈ 65.5 µM) in assay [12]; 8 µg/mL (≈ 32.7 µM) in assay [13]; 8 µg/mL (≈ 32.7 µM) in assay [14]. Also, the MIC was 1 µg/mL (≈ 4.09 µM) in assay [15]; 2 µg/mL (≈ 8.19 µM) in assay [25]; 64 µg/mL (≈ 262 µM) in [17]; 4 µg/mL (≈ 16.4 µM) in assay [18]; 1 µg/mL (≈ 4.09 µM) in assay [19]; 8 µg/mL (≈ 32.7 µM) in [21]. Moreover, the figures for the MIC in assay [22] and in assay [23] were 4 µg/mL (≈ 16.4 µM) and 16 µg/mL (≈ 65.5 µM), respectively. Further, the MIC result in [3], in assay [8] and in assay [20] was “inactive” each time.
Regarding `C[C@H](CO)[C@H]1CCc2coc3cc(C(=O)O)cc1c23`, the MIC in assay [1] was found to be 16 µg/mL (≈ 61.5 µM); in [2] it was 64 µg/mL (≈ 246 µM); in [4], 8 µg/mL (≈ 30.7 µM); in assay [6], 8 µg/mL (≈ 30.7 µM); in assay [7] it was 32 µg/mL (≈ 123 µM); in assay [9], 16 µg/mL (≈ 61.5 µM). Further, the MIC turned out to be 32 µg/mL (≈ 123 µM) in assay [10]; 2 µg/mL (≈ 7.68 µM) in assay [15]; 32 µg/mL (≈ 123 µM) in [18]; 4 µg/mL (≈ 15.4 µM) in assay [19]; 8 µg/mL (≈ 30.7 µM) in assay [21]; 4 µg/mL (≈ 15.4 µM) in assay [22]. Besides, the MIC entry in assay [3], in assay [5], in assay [8], in assay [11], in assay [12] and in [13] was “inactive” in each case. Moreover, the MIC result in assay [14], in [16], in [24], in assay [20] and in assay [23] was “inactive” each time.
Regarding `C[C@@H]1[C@H](O)[C@@H](C)/C=C/C=C/C=C/C=C/C=C/C=C/C=C/[C@H](O[C@@H]2O[C@H](C)[C@@H](O)[C@H](N)[C@@H]2O)C[C@@H]2O[C@](O)(C[C@@H](O)C[C@@H](O)[C@H](O)CC[C@@H](O)C[C@@H](O)CC(=O)O[C@H]1C)C[C@H](O)[C@H]2C(=O)O` [AMPHOTERICIN B], the MIC in [4] was found to be 0.5 µg/mL (≈ 0.541 µM); in assay [7], 2 µg/mL (≈ 2.16 µM); in assay [12], 8 µg/mL (≈ 8.66 µM); in assay [13], 0.5 µg/mL (≈ 0.541 µM); in assay [14], 2 µg/mL (≈ 2.16 µM); in assay [15] it was 0.5 µg/mL (≈ 0.541 µM). For the same compound, the minimal inhibitory concentration (MIC) in assay [25] was 1 µg/mL (≈ 1.08 µM); in assay [17] it was 2 µg/mL (≈ 2.16 µM); in assay [18] it was 4 µg/mL (≈ 4.33 µM); in assay [19], 0.5 µg/mL (≈ 0.541 µM); in assay [20], 2 µg/mL (≈ 2.16 µM); in [21], 2 µg/mL (≈ 2.16 µM). The MIC is 2 µg/mL (≈ 2.16 µM) in [22] and 8 µg/mL (≈ 8.66 µM) in assay [23].
